Data taken from ChEMBL document CHEMBL4354828, “Discovery of Taniborbactam (VNRX-5133): A Broad-Spectrum Serine- and Metallo-β-lactamase Inhibitor for Carbapenem-Resistant Bacterial Infections” (J Med Chem, 2020).
In brackets after ≈: the same amount, converted by molar mass.

Tests used:
[1] = tested on: Klebsiella pneumoniae; assay: Inhibition of VIM-27/CTX-M-15/SHV-11/OXA-1 in Klebsiella pneumoniae CDC-0040 assessed as piperacillin antibacterial activity at 16 ug/ml after 16 to 20 hrs by CLSI-based microbroth dilution method
[2] = tested on: Klebsiella pneumoniae; assay: Inhibition of OXA-232/OXA-9/TEM-1A/CTX-M-15/OXA-1 in Klebsiella pneumoniae CDC-0066 assessed as piperacillin antibacterial activity at 16 ug/ml after 16 to 20 hrs by CLSI-based microbroth dilution method (Rvb > […] ug/ml)
[3] = tested on: Escherichia coli; assay: Inhibition of NDM in Escherichia coli CDC-0452 assessed as piperacillin antibacterial activity at 16 ug/ml after 16 to 20 hrs by CLSI-based microbroth dilution method (Rvb > […] ug/ml)
[4] = tested on: Klebsiella pneumoniae ATCC BAA-1705; assay: Inhibition of KPC-2 in Klebsiella pneumoniae ATCC BAA 1705 assessed as cefepime antibacterial activity at 8 ug/ml after 16 to 20 hrs by CLSI-based microbroth dilution method
How it was run: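 MDR β-lactamase-producing Gram-negative clinical isolates. […] MIC was reported as the inhibitor concentration that restores the partner's antibacterial activity.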

[5] = tested on: Klebsiella pneumoniae; assay: Inhibition of VIM-27/CTX-M-15/SHV-11/OXA-1 in Klebsiella pneumoniae CDC-0040 assessed as cefepime antibacterial activity at 8 ug/ml after 16 to 20 hrs by CLSI-based microbroth dilution method
[6] = tested on: Klebsiella pneumoniae; assay: Inhibition of KPC-2/SHV12/TEM-1 in Klebsiella pneumoniae CDC-0361 assessed as cefepime antibacterial activity at 8 ug/ml after 16 to 20 hrs by CLSI-based microbroth dilution method (reference value: […] ug/ml)
[7] = tested on: Klebsiella pneumoniae ATCC BAA-1705; assay: Inhibition of KPC-2 in Klebsiella pneumoniae ATCC BAA 1705 assessed as meropenem antibacterial activity at 4 ug/ml after 16 to 20 hrs by CLSI-based microbroth dilution method (reference value: […] ug/ml)
[8] = tested on: Klebsiella pneumoniae; assay: Inhibition of OXA-232/OXA-9/TEM-1A/CTX-M-15/OXA-1 in Klebsiella pneumoniae CDC-0066 assessed as meropenem antibacterial activity at 4 ug/ml after 16 to 20 hrs by CLSI-based microbroth dilution method (reference value: […] ug/ml)
[9] = tested on: Enterobacter cloacae; assay: Inhibition of VIM-1/VIM-2/VIM-4/NDM-1 in Enterobacter cloacae assessed as cefepime antibacterial activity at 4 ug/ml after 16 to 20 hrs by CLSI-based microbroth dilution method
How it was run: (§1)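 Panel of 14 clinical isolates expressing class B VIM- or NDM-type MBLs: E. coli (4), E. cloacae (2), K. pneumoniae (4), P. aeruginosa (1), A. baumannii (3).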

[10] = tested on: Acinetobacter baumannii; assay: Inhibition of VIM-1/VIM-2/VIM-4/NDM-1 in Acinetobacter baumannii assessed as cefepime antibacterial activity at 4 ug/ml after 16 to 20 hrs by CLSI-based microbroth dilution method; how it was run: as §1
[11] = Half life in mouse at 10 mg/kg, iv after 1 to 6 hrs by LC-MS/MS analysis; type: ADME, organism-based; details: in vivo
[12] = Inhibition of bacterial KPC-2 using imipenem as substrate preincubated for 15 mins followed by susbtrate addition and measured after 10 mins by spectrophotometric method; parameters: species or system Bacteria
[13] = Inhibition of bacterial OXA-48 using nitrocefin as substrate preincubated for 15 mins followed by susbtrate addition and measured after 10 mins by spectrophotometric method; parameters: species or system Bacteria
[14] = target: Beta-lactamase VIM-2 (Pseudomonas aeruginosa) (UniProt Q9K2N0); assay: Inhibition of VIM-2 in Pseudomonas aeruginosa assessed as meropenem antibacterial activity at 4 ug/ml after 16 to 20 hrs by CLSI-based microbroth dilution method (Rvb >= […] ug/ml)
[15] = Inhibition of bacterial SHV-5 using cefotaxime as substrate preincubated for 15 mins followed by susbtrate addition and measured after 10 mins by spectrophotometric method; parameters: species or system Bacteria
[16] = tested on: Enterobacter cloacae; assay: Inhibition of TEM/CTX-M/SHV/Cephalosporinase in Enterobacter cloacae CH23 assessed as cefepime antibacterial activity at 4 ug/ml after 16 to 20 hrs by CLSI-based microbroth dilution method (Rvb > […] ug/ml)
[17] = tested on: Klebsiella pneumoniae; assay: Inhibition of TEM/CTX-M/SHV in Klebsiella pneumoniae 9032 assessed as cefepime antibacterial activity at 4 ug/ml after 16 to 20 hrs by CLSI-based microbroth dilution method (reference value: […] ug/ml)
[18] = tested on: Klebsiella pneumoniae; assay: Inhibition of KPC/Cephalosporinase in Klebsiella pneumoniae 664-1 assessed as cefepime antibacterial activity at 4 ug/ml after 16 to 20 hrs by CLSI-based microbroth dilution method (Rvb > […] ug/ml)
[19] = tested on: Escherichia coli; assay: Effect on growth of wild type Escherichia coli ATCC 25922 after 16 to 20 hrs by CLSI-based microbroth dilution method; type: organism-based; details: in vitro
[20] = tested on: Klebsiella pneumoniae; assay: Effect on growth of wild type Klebsiella pneumoniae CI 09 after 16 to 20 hrs by CLSI-based microbroth dilution method; type: organism-based
[21] = tested on: Klebsiella pneumoniae; assay: Effect on growth of Klebsiella pneumoniae UMM expressing SHV5/KPC-2/TEM-1 after 16 to 20 hrs by CLSI-based microbroth dilution method; type: organism-based; details: in vivo
[22] = tested on: Klebsiella pneumoniae; assay: Effect on growth of Klebsiella pneumoniae A-1797 expressing KPC-2/VIM-4/CMY-4 after 16 to 20 hrs by CLSI-based microbroth dilution method; type: organism-based; details: in vivo
[23] = Cytotoxicity against mouse 3T3 cells assessed as growth inhibition at 256 ug/ml relative to control; type: cell-based; details: NIH3T3 cells, read-out: Activity
[24] = target: Coagulation factor X (Homo sapiens, UniProt P00742); assay: Inhibition of human factor Xa at 100 uM
Chain of Coagulation factor X (P00742 41-179 limits assumed): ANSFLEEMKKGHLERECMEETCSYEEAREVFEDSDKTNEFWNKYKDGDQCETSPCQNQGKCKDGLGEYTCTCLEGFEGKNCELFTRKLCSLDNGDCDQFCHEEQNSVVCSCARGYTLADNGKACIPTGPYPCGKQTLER
Chain of Coagulation factor X (P00742 235-488 limits assumed): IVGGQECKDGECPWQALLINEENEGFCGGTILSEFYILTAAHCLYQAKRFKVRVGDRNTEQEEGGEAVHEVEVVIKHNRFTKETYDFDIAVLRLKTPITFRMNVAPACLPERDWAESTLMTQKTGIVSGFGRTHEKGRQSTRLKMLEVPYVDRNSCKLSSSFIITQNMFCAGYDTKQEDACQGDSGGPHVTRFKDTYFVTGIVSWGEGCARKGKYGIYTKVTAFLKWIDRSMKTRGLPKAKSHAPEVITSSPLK

[25] = target: Interstitial collagenase (Homo sapiens, UniProt P03956); assay: Inhibition of human MMP1 at 100 uM
Chain of Interstitial collagenase (P03956 whole entry): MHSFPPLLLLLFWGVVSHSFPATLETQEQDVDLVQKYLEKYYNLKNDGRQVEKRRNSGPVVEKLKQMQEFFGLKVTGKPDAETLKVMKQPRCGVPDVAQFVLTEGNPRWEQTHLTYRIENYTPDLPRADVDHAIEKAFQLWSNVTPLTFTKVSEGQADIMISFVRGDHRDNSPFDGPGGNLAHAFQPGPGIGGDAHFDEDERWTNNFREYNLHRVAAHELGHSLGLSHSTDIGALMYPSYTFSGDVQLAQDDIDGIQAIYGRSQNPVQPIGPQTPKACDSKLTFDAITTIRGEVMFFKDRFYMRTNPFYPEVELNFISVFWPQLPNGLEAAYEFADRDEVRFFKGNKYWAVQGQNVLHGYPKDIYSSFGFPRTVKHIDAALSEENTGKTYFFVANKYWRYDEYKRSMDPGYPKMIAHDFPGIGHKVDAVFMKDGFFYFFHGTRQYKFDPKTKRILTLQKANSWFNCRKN

[26] = target: 72 kDa type IV collagenase (Homo sapiens, UniProt P08253); assay: Inhibition of human MMP2 at 100 uM
Chain of 72 kDa type IV collagenase (P08253 whole entry): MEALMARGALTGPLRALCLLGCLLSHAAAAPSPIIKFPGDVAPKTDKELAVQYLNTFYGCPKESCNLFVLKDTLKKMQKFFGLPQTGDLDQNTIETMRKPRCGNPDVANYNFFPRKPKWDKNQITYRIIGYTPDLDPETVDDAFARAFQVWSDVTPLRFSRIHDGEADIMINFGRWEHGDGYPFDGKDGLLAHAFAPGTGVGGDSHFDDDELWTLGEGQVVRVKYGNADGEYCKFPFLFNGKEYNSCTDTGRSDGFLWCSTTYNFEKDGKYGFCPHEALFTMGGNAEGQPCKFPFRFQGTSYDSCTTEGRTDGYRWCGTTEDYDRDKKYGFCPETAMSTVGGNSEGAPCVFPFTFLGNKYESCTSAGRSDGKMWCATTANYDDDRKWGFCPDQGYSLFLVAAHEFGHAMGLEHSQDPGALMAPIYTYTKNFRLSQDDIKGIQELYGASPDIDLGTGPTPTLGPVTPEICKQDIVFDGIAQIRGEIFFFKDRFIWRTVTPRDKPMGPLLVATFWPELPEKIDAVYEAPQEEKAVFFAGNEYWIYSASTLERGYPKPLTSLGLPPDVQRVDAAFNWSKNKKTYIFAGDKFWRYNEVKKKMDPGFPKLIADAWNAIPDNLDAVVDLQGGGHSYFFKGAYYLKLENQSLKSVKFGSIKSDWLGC

[27] = target: Stromelysin-1 (Homo sapiens, UniProt P08254); assay: Inhibition of human MMP3 at 100 uM
Chain of Stromelysin-1 (P08254 whole entry): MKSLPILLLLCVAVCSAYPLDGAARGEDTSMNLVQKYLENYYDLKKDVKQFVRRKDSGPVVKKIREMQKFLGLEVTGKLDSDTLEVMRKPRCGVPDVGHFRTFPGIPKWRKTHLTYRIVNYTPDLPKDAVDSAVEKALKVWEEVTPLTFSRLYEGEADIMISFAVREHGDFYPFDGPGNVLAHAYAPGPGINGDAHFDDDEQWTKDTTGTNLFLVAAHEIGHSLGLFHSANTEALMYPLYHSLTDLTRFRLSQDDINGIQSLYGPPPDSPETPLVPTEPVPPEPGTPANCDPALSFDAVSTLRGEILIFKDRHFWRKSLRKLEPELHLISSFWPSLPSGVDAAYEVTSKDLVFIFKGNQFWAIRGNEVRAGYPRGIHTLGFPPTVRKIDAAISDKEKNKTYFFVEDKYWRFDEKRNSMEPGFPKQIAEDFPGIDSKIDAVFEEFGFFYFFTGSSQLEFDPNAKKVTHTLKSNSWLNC

[28] = target: Cytochrome P450 2C9 (Homo sapiens, UniProt P11712); assay: Inhibition of human CYP2C9 at 100 uM; type: ADME
Chain of Cytochrome P450 2C9 (P11712 whole entry): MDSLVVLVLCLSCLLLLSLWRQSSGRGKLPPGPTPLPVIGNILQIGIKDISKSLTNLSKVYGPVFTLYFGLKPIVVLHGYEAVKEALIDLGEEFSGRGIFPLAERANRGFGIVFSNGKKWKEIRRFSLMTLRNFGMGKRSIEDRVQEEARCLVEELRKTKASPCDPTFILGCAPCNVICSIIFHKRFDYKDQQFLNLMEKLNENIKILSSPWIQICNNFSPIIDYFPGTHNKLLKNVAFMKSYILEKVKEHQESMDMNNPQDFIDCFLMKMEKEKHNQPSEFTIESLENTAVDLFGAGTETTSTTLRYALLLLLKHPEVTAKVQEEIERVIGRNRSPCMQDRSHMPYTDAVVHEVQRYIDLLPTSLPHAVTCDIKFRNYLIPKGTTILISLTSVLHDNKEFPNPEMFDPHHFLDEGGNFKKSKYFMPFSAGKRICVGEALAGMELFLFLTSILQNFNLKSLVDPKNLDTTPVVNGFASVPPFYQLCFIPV

[29] = target: Cytochrome P450 2C19 (Homo sapiens, UniProt P33261); assay: Inhibition of human CYP2C19 at 100 uM; type: ADME
Chain of Cytochrome P450 2C19 (P33261 whole entry): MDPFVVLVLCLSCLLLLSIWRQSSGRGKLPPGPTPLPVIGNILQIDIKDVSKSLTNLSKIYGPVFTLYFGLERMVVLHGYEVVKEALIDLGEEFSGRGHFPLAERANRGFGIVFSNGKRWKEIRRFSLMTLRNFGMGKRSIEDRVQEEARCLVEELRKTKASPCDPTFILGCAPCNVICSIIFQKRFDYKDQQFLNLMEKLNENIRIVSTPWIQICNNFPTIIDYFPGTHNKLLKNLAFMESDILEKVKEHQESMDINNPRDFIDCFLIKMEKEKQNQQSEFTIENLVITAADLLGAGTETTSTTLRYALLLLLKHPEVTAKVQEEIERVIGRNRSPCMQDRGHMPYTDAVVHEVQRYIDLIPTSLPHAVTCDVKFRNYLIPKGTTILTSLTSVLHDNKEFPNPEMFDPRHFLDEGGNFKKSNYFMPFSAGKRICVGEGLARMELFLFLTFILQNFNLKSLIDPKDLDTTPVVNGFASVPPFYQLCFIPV

[30] = target: Cytochrome P450 2D6 (Homo sapiens, UniProt P10635); assay: Inhibition of human CYP2D6 at 100 uM; type: ADME
Chain of Cytochrome P450 2D6 (P10635 whole entry): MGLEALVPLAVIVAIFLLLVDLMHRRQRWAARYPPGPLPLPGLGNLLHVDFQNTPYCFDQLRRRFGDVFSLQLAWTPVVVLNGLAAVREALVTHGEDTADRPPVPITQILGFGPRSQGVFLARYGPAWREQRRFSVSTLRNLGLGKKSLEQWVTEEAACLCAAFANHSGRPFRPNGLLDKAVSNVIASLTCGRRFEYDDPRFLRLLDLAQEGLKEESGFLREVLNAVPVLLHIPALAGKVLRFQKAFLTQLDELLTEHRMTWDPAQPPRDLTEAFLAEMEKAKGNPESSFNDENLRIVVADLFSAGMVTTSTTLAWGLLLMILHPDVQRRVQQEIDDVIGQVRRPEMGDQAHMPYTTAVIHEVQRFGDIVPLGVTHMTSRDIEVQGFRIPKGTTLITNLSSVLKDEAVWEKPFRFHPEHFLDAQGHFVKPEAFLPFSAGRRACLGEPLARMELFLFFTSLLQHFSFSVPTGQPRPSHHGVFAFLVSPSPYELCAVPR

[31] = target: Voltage-gated inwardly rectifying potassium channel KCNH2 (Homo sapiens, UniProt Q12809); assay: Inhibition of human ERG at 100 uM
Chain of Voltage-gated inwardly rectifying potassium channel KCNH2 (Q12809 whole entry): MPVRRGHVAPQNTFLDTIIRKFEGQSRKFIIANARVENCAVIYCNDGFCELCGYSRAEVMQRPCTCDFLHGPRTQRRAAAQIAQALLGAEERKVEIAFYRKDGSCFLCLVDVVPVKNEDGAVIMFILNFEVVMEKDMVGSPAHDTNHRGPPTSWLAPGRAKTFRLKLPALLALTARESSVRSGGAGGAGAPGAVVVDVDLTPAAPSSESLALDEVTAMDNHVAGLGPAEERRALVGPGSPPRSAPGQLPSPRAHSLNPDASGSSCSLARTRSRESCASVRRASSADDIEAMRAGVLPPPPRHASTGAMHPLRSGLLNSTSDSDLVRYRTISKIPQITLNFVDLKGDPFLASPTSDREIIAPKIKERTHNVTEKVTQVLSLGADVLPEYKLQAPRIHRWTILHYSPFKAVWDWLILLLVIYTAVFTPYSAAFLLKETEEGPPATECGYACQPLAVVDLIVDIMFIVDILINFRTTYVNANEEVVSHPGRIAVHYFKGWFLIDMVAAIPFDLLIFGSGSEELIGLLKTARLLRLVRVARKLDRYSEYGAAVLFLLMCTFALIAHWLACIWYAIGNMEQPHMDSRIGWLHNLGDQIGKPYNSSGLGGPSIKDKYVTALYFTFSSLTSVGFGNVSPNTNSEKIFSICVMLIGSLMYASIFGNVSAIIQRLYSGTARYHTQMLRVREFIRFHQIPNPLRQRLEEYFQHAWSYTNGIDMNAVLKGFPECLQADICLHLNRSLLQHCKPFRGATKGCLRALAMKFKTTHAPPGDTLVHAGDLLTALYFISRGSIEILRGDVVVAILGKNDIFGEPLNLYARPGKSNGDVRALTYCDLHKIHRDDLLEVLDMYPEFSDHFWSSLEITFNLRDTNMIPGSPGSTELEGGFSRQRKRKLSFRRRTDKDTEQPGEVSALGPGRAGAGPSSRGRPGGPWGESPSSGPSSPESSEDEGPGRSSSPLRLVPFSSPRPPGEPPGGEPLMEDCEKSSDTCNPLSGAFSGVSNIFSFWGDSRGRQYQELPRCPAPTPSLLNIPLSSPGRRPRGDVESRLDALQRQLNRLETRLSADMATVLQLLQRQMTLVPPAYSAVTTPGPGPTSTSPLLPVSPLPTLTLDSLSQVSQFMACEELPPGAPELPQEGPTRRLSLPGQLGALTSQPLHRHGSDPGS

[32] = tested on: Escherichia coli; assay: Antibacterial activity against Escherichia coli UNT057-1 expressing CTX-M-15 infected in C3H/Hej mouse assessed as log reduction in viable bacterial counts in kidney at 8 mg/kg, sc bid co-treated with 16 mg/kg of cefepime and measured after 7 days (reference value: 7.25 +/- 0.16); type: functional

Q: What does the source list for NC(=O)[C@@H]1CC[C@@H]2CN1C(=O)N2OS(=O)(=O)O [AVIBACTAM]?
A: MIC [1]: > 16 µg/mL; MIC [2]: 8 µg/mL (≈ 30.2 µM); MIC [3]: 8 µg/mL (≈ 30.2 µM); MIC [4]: 0.06 µg/mL (≈ 0.226 µM); MIC [5]: > 16 µg/mL; MIC [6]: 0.0079 µg/mL (≈ 0.0298 µM); MIC [7]: 0.015 µg/mL (≈ 0.0566 µM); MIC [8]: 2 µg/mL (≈ 7.54 µM); MIC50 [9]: > 32 µg/mL; MIC90 [9]: > 32 µg/mL; MIC50 [10]: > 32 µg/mL; MIC90 [10]: > 32 µg/mL; half-life [11]: 6 min

Q: Which IC50 [12] does the source give for NCCN[C@H]1CC[C@H](CC(=O)N[C@H]2Cc3cccc(C(=O)O)c3OB2O)CC1 here?
A: Its IC50 is 30 nM.

Q: And the IC50 [13]?
A: Its IC50 is 420 nM.

Q: And the MIC [14]?
A: The MIC was 0.06 µg/mL (≈ 0.154 µM).

Q: And the IC50 [15]?
A: The IC50 was 0.4 nM.

Q: What about the MIC [1] of the same molecule?
A: Its MIC is 16 µg/mL (≈ 41.1 µM).

Q: What about the MIC [2] of the same molecule?
A: Its MIC is > 16 µg/mL.

Q: What about the MIC [3] of the same molecule?
A: The MIC was 2 µg/mL (≈ 5.14 µM).

Q: What about the MIC [4] of the same molecule?
A: The MIC was 0.06 µg/mL (≈ 0.154 µM).

Q: What about the MIC [5] of the same molecule?
A: Its MIC is 4 µg/mL (≈ 10.3 µM).

Q: And the MIC [6]?
A: Its MIC is 0.015 µg/mL (≈ 0.0385 µM).

Q: And the MIC [7]?
A: Its MIC is 0.015 µg/mL (≈ 0.0385 µM).

Q: And the MIC [8]?
A: The MIC was 4 µg/mL (≈ 10.3 µM).

Q: And the MIC [16]?
A: Its MIC is 0.5 µg/mL (≈ 1.28 µM).

Q: What about the MIC [17] of the same molecule?
A: Its MIC is < 0.125 µg/mL.

Q: And the MIC [18]?
A: The MIC was 0.25 µg/mL (≈ 0.642 µM).

Q: What about the MIC50 [9] of the same molecule?
A: Its MIC50 is 1 µg/mL (≈ 2.57 µM).

Q: What about the MIC90 [9] of the same molecule?
A: The MIC90 was 4 µg/mL (≈ 10.3 µM).

Q: And the MIC50 [10]?
A: The MIC50 was 1 µg/mL (≈ 2.57 µM).

Q: What about the MIC90 [10] of the same molecule?
A: The MIC90 was 4 µg/mL (≈ 10.3 µM).

Q: And the MIC [19]?
A: Its MIC is > 128 µg/mL.

Q: What about the MIC [20] of the same molecule?
A: Its MIC is > 128 µg/mL.

Q: And the MIC [21]?
A: The MIC was > 128 µg/mL.

Q: And the MIC [22]?
A: Its MIC is > 128 µg/mL.

Q: What about the inhibition at 256 ug/ml [23] of the same molecule?
A: Its inhibition at 256 ug/ml is < 20%.

Q: And the “inhibition (INH)” value [24]?
A: The value was “Not Active”.

Q: What about the “inhibition (INH)” value [25] of the same molecule?
A: Its value is “Not Active”.

Q: What about the “inhibition (INH)” value [26] of the same molecule?
A: Its value is “Not Active”.

Q: And the “inhibition (INH)” value [27]?
A: The value was “Not Active”.

Q: What about the “inhibition (INH)” value [28] of the same molecule?
A: Its value is “Not Active”.

Q: And the “inhibition (INH)” value [29]?
A: The value was “Not Active”.

Q: And the “inhibition (INH)” value [30]?
A: The value was “Not Active”.

Q: What about the “inhibition (INH)” value [31] of the same molecule?
A: Its value is “Not Active”.

Q: What about the half-life [11] of the same molecule?
A: The half-life was 9.6 min.

Q: What about the Activity [32] of the same molecule?
A: Its Activity is 4.87 log10CFU.
